A short description of data set [1]: In vitro half-life at 37 degree Centigrade in phosphate-buffered saline(PBS; pH =7-7.2). Type of data set: ADME.
Data set [2] addresses T1, Methylated-DNA--protein-cysteine methyltransferase (Homo sapiens, UniProt P16455).
T1 sequence (P16455 whole entry): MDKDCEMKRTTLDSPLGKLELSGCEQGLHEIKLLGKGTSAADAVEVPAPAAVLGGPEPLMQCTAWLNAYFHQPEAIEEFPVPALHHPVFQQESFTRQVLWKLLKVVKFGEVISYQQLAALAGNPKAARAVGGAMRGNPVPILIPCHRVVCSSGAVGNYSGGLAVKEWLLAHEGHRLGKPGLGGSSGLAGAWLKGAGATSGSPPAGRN
The data set is described as follows: O6-Alkylguanine-DNA Alkyltransferase-Inactivating Activity in Raji cells (Concentration of inactivator required to produce 50% reduction in alkyltransferase activity). Type of data set: cell-based. In a few lines:
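Raji cells in RPMI + 10% horse serum, 10^6/mL, exposed to inactivator or DMSO vehicle for 2 h at 37 °C. Cells washed, sonicated in Tris-DTT-EDTA buffer pH 8.3 with leupeptin, PMSF added, debris spun out. Supernatant ATase measured by transfer of 3H-methyl from O6-methylguanine DNA substrate to protein; activity expressed as % of untreated controls.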

For data set [3], the target named is T1, Methylated-DNA--protein-cysteine methyltransferase. The data set is described as follows: O6-Alkylguanine-DNA Alkyltransferase-Inactivating Activity (Concentration of inactivator required to produce 50% reduction in alkyltransferase activity). In a few lines:
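Pure recombinant human ATase (50–60 fmol, titrated so ATase is limiting) preincubated 1 h at 37 °C with varying inactivator in 200 µL buffer (50 mM Tris-HCl pH 8.3, 3 mM DTT, 1 mM EDTA, 1 mg/mL BSA) plus 10 µg calf thymus DNA. Then 3H-methylated DNA substrate (4 µg DNA, 100 fmol O6-methylguanine) added, 1 h at 37 °C. After acid hydrolysis, 3H-methylated protein counted by scintillation. Duplicates, experiments repeated several times.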

SMILES strings stand for the structures.

Consider `NC1=Nc2nc[nH]c2C(OCc2cnco2)N1` (stereo not given), for which, in data set [1], the half-life – broadly, the time needed for the level to fall by half in the phase considered – is over 48 h. Further, the IC50 (in general, the concentration that inhibits the measured activity by half) in data set [2] turned out to be 0.22 µM; in data set [3], 0.35 µM.
`NC1=Nc2nc[nH]c2C(OCc2ccccn2)N1` (stereo not given) registered a half-life in data set [1] of over 48 h. This compound also yielded an IC50 in data set [2] of 6 µM.
In data set [1], `NC1=Nc2nc[nH]c2C(OCc2ccc(Cl)nc2)N1` (stereo not given) had a half-life of over 48 h. Further, the IC50 stood at 0.12 µM in data set [2] and 0.2 µM in data set [3].
The corresponding values for `Cn1cncc1COC1N=C(N)Nc2[nH]cnc21` (stereo not given) are 0.19 h, 21 µM and 8.5 µM.
The like results for `NC1=NC(OCc2ccnc(Cl)c2)c2[nH]cnc2N1` (stereo not given) were, in that order, over 48 h, 0.05 µM and 0.04 µM.
The like results for `NC1=Nc2nc[nH]c2C(OCc2cnc3c(c2)OCO3)N1` (stereo not given) were, in that order, over 48 h, 0.09 µM and 0.23 µM.
`Nc1nc(OCc2ccccc2)c2[nH]cnc2n1` [6-O-BENZYLGUANINE] yielded a half-life in data set [1] of over 48 h.
`NC1=NC(OCc2ccc[n+]([O-])c2)c2[nH]cnc2N1` (stereo not given) yielded a half-life in data set [1] of over 48 h. Besides, the figures for the concentration for half-maximal inhibition (IC50) in data set [2] and in data set [3] were 5.4 µM and 1.4 µM, respectively.
On to `NC1=Nc2nc[nH]c2C(OCc2ccco2)N1` (stereo not given), for which the half-life in data set [1] is 0.38 h. In addition, the concentration for half-maximal inhibition (IC50) came out at 0.12 µM in data set [2] and 0.08 µM in data set [3].
The corresponding values for `NC1=Nc2nc[nH]c2C(OCc2cccnc2)N1` (stereo not given) are over 48 h, 0.22 µM and 0.43 µM.
The corresponding values for `NC1=NC(OCc2cncs2)c2[nH]cnc2N1` (stereo not given) are over 48 h, 0.06 µM and 0.033 µM.
The corresponding values for `NC1=NC(OCc2cncc(Br)c2)c2[nH]cnc2N1` (stereo not given) are over 48 h, 0.2 µM and 0.25 µM.
In data set [1], `NC1=NC(OCc2cccs2)c2[nH]cnc2N1` (stereo not given) had a half-life of 0.67 h. For the same compound, the IC50 in data set [2] was 0.03 µM; in data set [3] it was 0.018 µM.
The corresponding values for `NC1=Nc2nc[nH]c2C(OCc2ccncc2)N1` (stereo not given) are over 48 h, 0.2 µM and 0.13 µM.
Regarding `NC1=Nc2nc[nH]c2C(OCc2ccc(Br)s2)N1` (stereo not given), the half-life in data set [1] is 1.95 h. Besides, the 50% inhibitory concentration (IC50) in data set [2] was 0.01 µM; in data set [3], 0.005 µM.
The like results for `NC1=Nc2nc[nH]c2C(OCc2cnsc2)N1` (stereo not given) were, in that order, over 48 h, 0.07 µM and 0.07 µM.

(Values after ChEMBL document CHEMBL1131438, “Inactivation of O6-alkylguanine-DNA alkyltransferase. 1. Novel O6-(hetarylmethyl)guanines having basic rings in the side chain” (J Med Chem, 1998).)
